Test results reported in paper PMC11588046 (Proceedings of the National Academy of Sciences of the …, 2024).
Numbering of substitutions follows the chain as printed. In brackets after ≈: the same amount, converted by molar mass. Like-named read-outs stand apart in the source and are kept apart here.

What was measured:
[1] = tested on: FOP fibroblasts (GM00513); assay: pSMAD Western blot in primary FOP fibroblasts; assay type: cell-based, human; details: FOP cells; for BMP2-induced pSMAD1/5 activation: 5 ng/mL BMP2, inhibitor 1, 5 or 25 µM (LDN 1 µM); for activin A-induced phosphorylation of SMAD1/5: 200 ng/mL activin A, inhibitor 1, 5 or 25 µM (LDN 1 µM)
In short: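 Primary fibroblasts from a patient with FOP (GM00513) were pretreated for 30 min with test compound (1, 5 or 25 µM) or a reference inhibitor (1 µM). Cells then received vehicle (DMSO), 200 ng/mL activin A or 5 ng/mL BMP2 for 45 min, with inhibitor present. Lysates were Western blotted for pSMAD1/5, total SMAD1, total SMAD5 and GAPDH (loading control). For activin A, pSMAD2/3 was also blotted.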

[2] = tested on: WT fibroblasts (GM01652); assay: pSMAD1/5 Western blot in primary WT fibroblasts; assay type: cell-based, human; details: 5 ng/mL BMP2, inhibitor 1, 5 or 25 µM (LDN 1 µM)
[3] = molecular target: T1, WT ALK2 (Homo sapiens, UniProt Q04771); assay type: cell-based; details: read-out: ALK2 IC50; NanoBRET, HEK293 cells
T1 sequence (Q04771 21-509): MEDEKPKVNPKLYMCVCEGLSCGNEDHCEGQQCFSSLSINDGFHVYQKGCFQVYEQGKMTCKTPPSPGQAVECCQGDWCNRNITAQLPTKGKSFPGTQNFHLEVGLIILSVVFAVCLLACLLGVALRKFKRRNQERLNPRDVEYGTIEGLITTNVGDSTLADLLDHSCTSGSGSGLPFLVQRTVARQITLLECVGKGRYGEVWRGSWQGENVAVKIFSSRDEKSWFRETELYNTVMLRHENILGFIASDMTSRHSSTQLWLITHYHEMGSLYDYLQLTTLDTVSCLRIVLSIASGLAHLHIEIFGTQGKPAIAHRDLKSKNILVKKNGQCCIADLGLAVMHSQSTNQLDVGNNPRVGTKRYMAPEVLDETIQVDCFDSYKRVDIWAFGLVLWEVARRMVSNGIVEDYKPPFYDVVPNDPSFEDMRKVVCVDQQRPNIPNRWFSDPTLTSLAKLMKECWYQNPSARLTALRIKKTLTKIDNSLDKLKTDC

[4] = molecular target: T2, mutant ALK2 (R206H) (Homo sapiens, UniProt Q04771, R206H); assay type: cell-based; details: read-out: ALK2 (R206H) IC50; NanoBRET, HEK293 cells
T2 sequence (Q04771 21-509 R206H): T1 sequence (Q04771 21-509) with R186H

[5] = molecular target: WT ALK1 (Homo sapiens, UniProt P37023); assay: NanoBRET TE intracellular kinase assay; assay type: cell-based; details: read-out: ALK1 IC50, HEK293 cells
WT ALK1, sequence (P37023 22-503): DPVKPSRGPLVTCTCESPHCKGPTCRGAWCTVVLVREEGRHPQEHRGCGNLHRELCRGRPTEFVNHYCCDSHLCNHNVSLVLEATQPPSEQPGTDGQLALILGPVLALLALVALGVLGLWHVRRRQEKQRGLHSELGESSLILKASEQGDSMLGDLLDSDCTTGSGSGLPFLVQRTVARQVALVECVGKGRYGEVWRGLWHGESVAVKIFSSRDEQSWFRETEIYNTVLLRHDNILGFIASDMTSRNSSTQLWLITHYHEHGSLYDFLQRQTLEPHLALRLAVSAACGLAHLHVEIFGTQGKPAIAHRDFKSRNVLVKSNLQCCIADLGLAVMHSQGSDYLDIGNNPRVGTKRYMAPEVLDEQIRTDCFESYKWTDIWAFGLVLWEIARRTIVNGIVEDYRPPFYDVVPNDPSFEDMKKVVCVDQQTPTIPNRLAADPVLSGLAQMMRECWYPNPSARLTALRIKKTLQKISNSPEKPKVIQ

[6] = Metabolic stability in mouse liver microsomes; assay type: in vitro ADME
[7] = Metabolic stability in human liver microsomes; assay type: in vitro ADME
[8] = Dynamic solubility assay; assay type: physicochemical
[9] = tested on: 293 T-BRE-Luc cells; assay: BMP-induced luciferase activity in 293 T-BRE-Luc reporter cells; assay type: cell-based
In short: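 293T cells stably carrying a BMP-responsive element–luciferase reporter, about 20,000 per well, attached overnight. Pretreated 30 min with DMSO vehicle or test compound (0.04, 0.2, 1, 5, 25 μM) in phenol-red-free DMEM with 2 mM glutamine and 2% heat-inactivated FBS. Then stimulated 6 h with BMP2 (5 ng/mL), BMP6 (500 ng/mL) or BMP7 (500 ng/mL). BrightGLO luminescence normalized to ligand-only samples; dose-response curves fitted.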

Row | SMILES | IC50 [3] [nM] | IC50 [4] [nM] | IC50 [5] [nM] | MLM t1/2 ([6]; U, extremely unstable) [min] | HLM t1/2 ([7]; U, extremely unstable) [min] | Solubility [8] [µM] | MLM t1/2 [6] [min] | HLM t1/2 [7] [min] | BMP2-induced pSMAD1/5 activation [1] | activin A-induced phosphorylation of SMAD1/5 [1] | BMP2-induced pSMAD1/5 activation [2] | IC50 ([9]; read-out: IC50 of BMP2-induced luciferase activity, 5 ng/mL BMP2, 6 h) [nM] | IC50 ([9]; read-out: IC50 of BMP6-induced luciferase activity, 500 ng/mL BMP6, 6 h) [nM] | IC50 ([9]; read-out: IC50 of BMP7-induced luciferase activity, 500 ng/mL BMP7, 6 h) [nM]
1 | c1ccc2c(-c3cnn4cc(-c5ccc(N6CCNCC6)cc5)cnc34)ccnc2c1 [LDN-193189, reference compound] |  |  |  |  |  |  |  |  | effectively suppressed pSMAD1/5 activation | effectively suppressed pSMAD1/5 activation | effectively suppressed pSMAD1/5 activation |  |  | 
2 | CNC(=O)[C@H]1C[C@H](n2c(-c3cc(OC)c(OC)c(OC)c3)nc3ccc(C(=O)NCCCN(C)C)cc32)C1 [CDD-2281] | > 30000 | > 30000 | > 30000 | 807 | 769 | 199.6 (≈ 105 µg/mL) | 804 | 768 |  |  |  |  |  | 
3 | CNC(=O)[C@H]1C[C@H](n2c(-c3cc(F)cc(OC)c3)nc3ccc(C(=O)NCCCN4CCN(c5ccccc5)CC4)cc32)C1 [CDD-2340] | 5300 | 9250 | > 30000 | 7.1 | 24.4 | 121.8 (≈ 72.9 µg/mL) |  |  | only the highest concentration (25 µM) was sufficient to significantly reduce pSMAD1/5 activation | significantly inhibit the activin A-induced phosphorylation of SMAD1/5 starting at the 1 µM concentration | potently reduced BMP2-induced pSMAD1/5 activation in the WT fibroblasts at 5 and 25 µM |  |  | 

More lines, main results first:

Row | IC50 [3] [nM] | IC50 [4] [nM] | IC50 [5] [nM] | MLM t1/2 ([6]; U, extremely unstable) [min] | HLM t1/2 ([7]; U, extremely unstable) [min] | Solubility [8] [µM] | MLM t1/2 [6] [min] | HLM t1/2 [7] [min] | SMILES | BMP2-induced pSMAD1/5 activation [1] | activin A-induced phosphorylation of SMAD1/5 [1] | BMP2-induced pSMAD1/5 activation [2] | IC50 ([9]; read-out: IC50 of BMP2-induced luciferase activity, 5 ng/mL BMP2, 6 h) [nM] | IC50 ([9]; read-out: IC50 of BMP6-induced luciferase activity, 500 ng/mL BMP6, 6 h) [nM] | IC50 ([9]; read-out: IC50 of BMP7-induced luciferase activity, 500 ng/mL BMP7, 6 h) [nM]
4 | 390 | 460 | 8550 | 2.9 | 17.0 | 141.5 (≈ 82.7 µg/mL) |  |  | COc1cc(-c2nc3ccc(C(=O)NCC4(O)CCN(Cc5ccccc5)CC4)cc3n2C2CCC2)cc(OC)c1OC [CDD-2795] |  |  |  |  |  | 
5 | 1240 | 2400 | > 30000 | 3.7 | 6.0 | 44.8 (≈ 28.6 µg/mL) |  |  | CNC(=O)[C@H]1C[C@H](n2c(-c3ccc(OC)c(OC)c3)nc3ccc(C(=O)NCCCN4CCN(c5cccc(C)c5C)CC4)cc32)C1 [CDD-2421] |  |  |  |  |  | 
6 | 570 | 1230 | > 30000 | 6.3 | 7.8 | 63.5 (≈ 37.1 µg/mL) |  |  | COc1cc(-c2nc3ccc(C(=O)NCCCN4CCN(c5ccccc5)CC4)cc3n2C2CCC2)cc(OC)c1OC [CDD-2315] |  | significantly inhibit the activin A-induced phosphorylation of SMAD1/5 starting at the 1 µM concentration | significantly reduced pSMAD1/5 at all the concentrations tested | 1490 | 1460 | 980
